# PMI activator: increases human mannose-6-phosphate isomerase activity; purified human PMI, coupled resazurin fluorescence, 20 min; hits give high values; 1 = vehicle control, 0 substrate-free wells; activation factor at 20 µM; AID 1214; P34949; hit rate 0.005% among 190,000;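 active means activation factor of 2 or more at 20 µM, relative to plate controls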
# Target sequence (P34949 whole entry, looked up): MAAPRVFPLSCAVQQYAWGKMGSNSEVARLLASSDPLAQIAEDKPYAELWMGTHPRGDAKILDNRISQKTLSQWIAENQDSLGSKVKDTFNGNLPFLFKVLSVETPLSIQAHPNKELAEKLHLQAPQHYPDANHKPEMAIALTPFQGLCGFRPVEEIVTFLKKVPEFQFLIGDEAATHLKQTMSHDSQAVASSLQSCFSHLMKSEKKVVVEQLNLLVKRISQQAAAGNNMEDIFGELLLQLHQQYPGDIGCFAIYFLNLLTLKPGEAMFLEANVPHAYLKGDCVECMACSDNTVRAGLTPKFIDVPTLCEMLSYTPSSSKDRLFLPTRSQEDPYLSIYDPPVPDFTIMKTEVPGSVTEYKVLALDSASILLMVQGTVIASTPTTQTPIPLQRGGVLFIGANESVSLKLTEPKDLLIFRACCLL
# Diaphorase act: diaphorase activation or chemical reduction counter-screen; Diaphorase/resazurin coupled assay, resorufin fluorescence, 16 min; hits give high values; 1 = vehicle wells, 0 = NADH-free wells; activation factor at 20 µM; hit rate 0.005% among 190,000;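 active means diaphorase activity raised at least twofold by the compound at 20 µM; inactive means activation factor below 2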
#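 Test system: Clostridium kluyveri diaphorase, purified enzyme; input: enzyme 0.07 U/mL final; buffer or medium: 50 mM HEPES pH 7.4 with 4.542 mM MgCl2, 0.005% Tween 20; also added: 0.114 mM NADH and 0.1 mM resazurin, final amounts; schedule: 16 min enzyme reaction, ambient temperature; technique: fluorescence of resorufin, 544 nm excitation, 590 nm emission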
# Diaphorase inh: counter-screen for diaphorase-based assays: diaphorase inhibitors and chemical oxidizers; diaphorase resazurin-to-resorufin fluorescence, NADH, 16 min; bacterial (C. kluyveri) enzyme, not human; inhibition, % at 20 µM; hit rate 0.69% among 190,000; AID 1217;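 active means primary screen inhibition at 20 µM above a set limit, cut at about 50% in these data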;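 further: plate controls were DMSO with full reaction for no effect and wells lacking NADH for full effect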
#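 Test system: bacterial diaphorase enzyme (C. kluyveri); Quantity: 0.14 U/mL diaphorase, enzyme working solution; Times: reaction incubation of 16 min at room temperature; Measured by: fluorescence of resorufin formed from resazurin, Ex 544/Em 590 nm; Benchmarks: positive control minus NADH, DMSO neutral control.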
# PMI act hi M6P: activators of human phosphomannose isomerase at near-saturating mannose 6-phosphate; P34949; coupled PMI enzyme assay, resazurin fluorescence, 20 min; hits give high values; 1 = untreated enzyme, 0 = substrate-free blank; activation factor at 20 µM; hit rate 0.34% among 190,000;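 active means activation factor of 2 or more at 20 µM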
#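 Technique: Diaphorase-driven resazurin-to-resorufin fluorescence, excitation 544, emission 590 nm | Assay system: Human PMI in coupled enzyme assay | Times: Enzyme reaction with compound 20 min at room temperature | Medium: HEPES-buffered pH 7.4 with magnesium and detergent | Reagent: Mannose-6-phosphate 1.0 mM (near-saturating) plus 0.22 mM NADP+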
# DTT redox prof: compounds producing H2O2 with reducing agent – biochemical, NIH compound library profiling, artefact control for MLSCN library redox annotation, primary screen | DTT-dependent redox cycling H2O2, phenol red/HRP absorbance; 100% = 100 µM peroxide control, 0% = buffer | activation, % at 10 µM | hit rate 0.03% among 200,000 | AID 878;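 active means activation of at least 50% relative to the plate's high and low controls in the primary single-dose screen; inactive means activation below 50%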;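 further: compound incubated with DTT at 0.8 mM final as the reducing agent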
# G6PDH CS: L. mesenteroides G6PDH inhibition counter-screen; Purified L. mesenteroides G6PDH, diaphorase/resazurin coupled fluorescence, 45 min; inhibition, % at 5 µM; hit rate 0.12% among 200,000; AID 1020; in the data active means inhibition above about 50%
# DTT redox conf: redox cycling H2O2 generation, confirmed; shares compounds with DTT redox prof; DTT-dependent redox cycling H2O2, phenol red-HRP absorbance; EC50, µM; hit rate 40% among 60;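 active means EC50 under a set limit for hydrogen peroxide production with the reducing agent DTT present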
# Starred values were filed as active, the others as inactive; . = not tested or not shown. Hits are enriched below; roughly 1.1% of the tested compounds scored in any of these assays.
SMILES,PMI activator,Diaphorase act,Diaphorase inh,PMI act hi M6P,DTT redox prof,G6PDH CS,DTT redox conf
CCCCCCCC(=O)N/N=C(/C)c1c(O)cc(C)oc1=O,1,0.8,20.0,1.1,-2.8,7.0,.
Cc1ccc(NC(=O)/C(=C\c2ccc([N+](=O)[O-])cc2)NC(=O)c2ccccc2)cc1,1.1,1.1,-5.2,1.1,-4.4,9.2,.
CC(C)=CCc1c(O)ccc2c1OC(c1ccc(O)c(O)c1)CC2=O (configuration not stated),0.6,0.4,62.1*,0.8,-1.4,28.3,.
CC(C)c1nnc(SCC(=O)N2CCN(C(=O)c3ccco3)CC2)n1N,1.1,1.1,-10.7,1.1,-0.2,3.5,.
CCOC(=O)N1CCN(c2cc(NCCC(=O)O)c3c4c(onc24)-c2ccccc2C3=O)CC1,0.8,0.4,56.7*,1,141.1*,-6.5,>50
O=C(NN=C1CCCC1)c1n[nH]c2c1CCCC2,1,1,3.5,1,68.0*,3.5,>50
Cc1cc(=S)[nH]c2ccccc12,1.2,1,0.8,2.1*,-0.7,2.3,.
CCOC(=O)c1c(C)n(-c2ccc(C)cc2)c2c(CC(C)=O)c(Br)c(OC)c(O)c12,1,0.9,9.4,1,0.1,2.3,.
CCOc1ccc(NC(=S)Nc2ccc3nsnc3c2)cc1,0.5,0.5,54.4*,0.8,127.2*,53.9*,>50
O=[N+]([O-])c1cc(-c2ncccn2)c([N+](=O)[O-])s1,0.4,0.5,50.8*,0.3,-0.6,3.3,.
O=C(NN=C1CCCC1)c1n[nH]c2c1CCC2,0.9,0.9,5.2,0.9,-0.3,20.2,.
CC(Nc1cc(N2CCN(S(C)(=O)=O)CC2)ccc1[N+](=O)[O-])c1ccccc1 (configuration not stated),0.9,0.9,14.6,1,0.3,-18.4,.
O=C(COC(=O)Cn1cnc2ccccc21)Nc1cccc(S(=O)(=O)N2CCOCC2)c1,1.1,0.9,6.8,1.1,-0.1,-1.5,.
Oc1ccc(Br)cc1C=Nc1ccc2c3c(cccc13)CC2,0.6,0.3,67.2*,0.3,0.9,41.4,.
O=C(O)c1ccc(NC2=C/C(=N/S(=O)(=O)c3ccccc3)c3ccccc3C2=O)cc1,1.7,1.4,-43.2,1.3,149.2*,41.4,2.73*
Cc1nn(CC(=O)OCC(=O)NC(C)c2ccccc2)c(C)c1[N+](=O)[O-] (configuration not stated),1.1,1.1,-10.0,1,-0.6,5.1,.
CC1CC1C(=O)Nc1cc(S(=O)(=O)N2CCOCC2)ccc1N1CCCC1 (configuration not stated),1,1,3.0,1,0.1,0.5,.
O=C1C(=O)c2ccc(-c3ccccc3)cc2-c2ccccc21,1.2,0.7,27.7,0.9,315.0*,54.1*,0.91*
CC(C)Nc1nnc(SCC(=O)Nc2ccc3c(c2)C(=O)c2ccccc2C3=O)s1,0.9,0.5,52.5*,0.8,0.4,5.2,.
Cc1oc2c(c1C(=O)c1ccccc1)C(=O)C(=O)c1ccccc1-2,0.3,0.4,57.7*,0.3,373.5*,60.2*,>50
O=C(N/N=C/c1c(O)n(-c2ccc(Cl)cn2)c(=O)c2ccccc12)c1ccncc1,1.5,0.4,59.0*,1.5,-0.6,-0.6,.
CC1=CC(=O)c2c(O)ccc(O)c2C1=O,1.5,0.5,54.2*,1.3,1.3,58.1*,.
O=C(Oc1c(CN2CCOCC2)cc(Cl)c2cccnc12)c1ccccc1F,0.7,0.5,50.5*,0.5,-3.1,43.1,.
CC(NC(=S)Nc1ccc(F)cc1)C(c1cccs1)N1CCOCC1 (configuration not stated),1,1,-1.2,1.1,0.2,9.0,.
C/C(=N/Nc1ccc(C(=O)O)cc1)c1ccc(O)c(O)c1O,0.7,0.4,61.1*,1.2,104.7*,24.8,>50
SMILES,PMI activator,Diaphorase act,Diaphorase inh,PMI act hi M6P,DTT redox prof,G6PDH CS,DTT redox conf
Oc1ccc(Cl)cc1C=Nc1ccccc1Br,0.9,0.8,16.6,0.9,0.0,9.3,.
CC(=O)N(/N=C1\Sc2ccccc2C1=O)c1ccccc1C,1,0.9,8.0,1,381.5*,3.6,19.1*
c1ccc(CN2CCN(C(c3ccccc3)c3nnnn3Cc3ccccc3)CC2)cc1 (configuration not stated),1.1,1,3.4,1.1,-2.9,4.9,.
Fc1ccc(NC(=S)N2CCc3ccccc3C2)c(F)c1,1,1.1,-9.8,1,-0.1,8.5,.
Oc1ccc(-c2onc(C(F)(F)F)c2-c2cscn2)c(O)c1,0.9,0.8,16.8,0.9,429.9*,-2.4,>50
O=C(N/N=C/c1ccc(Cl)cc1)C1CC12CCC2 (configuration not stated),1,1,0.9,1.1,-0.3,3.5,.
CC(NC(=O)COC(=O)c1ccc([N+](=O)[O-])s1)c1ccccc1 (configuration not stated),0.9,0.8,21.8,0.9,113.7*,15.0,>50
CCOC(=O)N1CCN(C(=O)c2ccc3c(=O)n(-c4ccccc4F)c(=S)[nH]c3c2)CC1,0.9,0.5,50.3*,0.9,5.3,0.2,.
COc1ccc(C(=O)NNC(=O)CNC(=O)C2CCCCC2)cc1,1.1,0.8,17.3,1.1,-0.8,11.2,.
COc1ccccc1N1C(=N)S/C(=C\c2ccc(-c3ccccc3C(=O)O)o2)C1=O,1.4,0.7,34.3,1.4,-0.1,2.0,.
COc1ccc(CNCc2cn(-c3cccc(F)c3)nc2-c2ccc(C)o2)cc1,0.9,1.1,-12.6,0.9,-1.3,9.9,.
COc1cc2c(cc1OC)C1=C(C#N)CC/C(=N\S(=O)(=O)c3cccc(Cl)c3)N1CC2,0.9,0.4,61.2*,0.9,2.4,0.0,.
O=C(Nc1ncccn1)c1cc([N+](=O)[O-])cc([N+](=O)[O-])c1,1.2,1,0.7,1.2,-0.4,-10.9,.
CC(=O)C(C(C)=O)C1(O)C(=O)c2ccccc2C1=O,0.9,0.9,14.8,0.6,87.9*,6.2,>50
Cn1nc(-c2ccc(Cl)cc2)nc2c(=O)n(C)c(=O)nc1-2,0.8,1.4,-35.3,0.9,169.8*,61.4*,0.89*
OCCC1CN(Cc2ccc(-n3cccn3)cc2)CCN1Cc1ccccc1 (configuration not stated),1,1,4.8,1,0.6,7.9,.
Cc1cc(C)c(S(=O)(=O)Nc2cc(SCC(=O)O)c(O)c3ccccc23)cc1C,1,0.5,48.9,0.8,119.5*,34.9,>50
COc1ccc(CN2CCN(Cc3ccc(C)cc3)C(CCO)C2)cc1OC (configuration not stated),1,1.1,-10.9,1.1,1.2,11.1,.
